Results reported in PMC6800648 (Cell chemical biology, 2019).
Values joined by “and” are separate entries in the source; they are usually repeats but may differ in a detail not shown here. Identical values can stand only once. Square brackets hold non-standard residues; d marks the D form. Peptide text beside a SMILES is read from it. * marks the point of attachment. Lys(Me,2-norbornyl) = CN(CCCC[C@H](N)C(=O)O)C1CC2CCC1C2; Benzoyl(4-tBu) = CC(C)(C)c1ccc(C(=O)*)cc1; Lys(Et2) = CCN(CC)CCCC[C@H](N)C(=O)O

How the values were obtained:
Polycomb target genes = experiment: RT-qPCR mRNA expression in HEK293 cells; type: cell-based, human; conditions: for effect on transcription of Polycomb target genes: HEK293, 6 μM and 20 μM, 2 days
Outline: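 HEK293 cells were treated with test compounds at 6 µM and 20 µM for 2 days. RNA was reverse-transcribed and Polycomb target transcripts were quantified by qPCR with ~100–150 bp amplicons.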

CBX7 chromodomain [1] = conditions: ref Stuckey et al., 2016a, 2016b; cited from earlier work
CBX7 [2] = target: T1, CBX7 (Mus musculus, UniProt Q8VDS3); experiment: Polycomb in-vivo Assay; type: cell-based
T1 sequence (Q8VDS3 2-69 limits assumed): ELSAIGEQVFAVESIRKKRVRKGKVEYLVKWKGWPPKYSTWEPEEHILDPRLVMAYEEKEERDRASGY

CBX7 and RING1B = target: T2, CBX7 and RING1B (Mus musculus, UniProt Q8VDS3); experiment: ChIP-qPCR / ChIP-seq in mESCs; type: cell-based; conditions: 4 hours, 20 μM
T2 sequence (Q8VDS3 1-158): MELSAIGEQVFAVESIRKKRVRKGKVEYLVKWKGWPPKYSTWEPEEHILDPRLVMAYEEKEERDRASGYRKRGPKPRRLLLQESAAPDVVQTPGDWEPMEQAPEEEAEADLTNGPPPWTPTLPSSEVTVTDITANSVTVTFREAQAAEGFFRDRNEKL
T2 sequence (Q9CQJ4 2-336 partner limits assumed): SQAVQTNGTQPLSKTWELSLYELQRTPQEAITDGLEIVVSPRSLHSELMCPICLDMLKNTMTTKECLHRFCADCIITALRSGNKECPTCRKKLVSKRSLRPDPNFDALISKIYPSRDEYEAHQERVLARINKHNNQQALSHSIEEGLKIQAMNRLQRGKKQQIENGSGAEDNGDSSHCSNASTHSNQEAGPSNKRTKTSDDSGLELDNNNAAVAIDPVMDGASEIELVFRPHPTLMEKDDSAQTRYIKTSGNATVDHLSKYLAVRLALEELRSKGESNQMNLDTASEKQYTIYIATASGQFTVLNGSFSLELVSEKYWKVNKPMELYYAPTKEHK

CBX7 chromodomain [3] = target: T3, CBX7 chromodomain (Homo sapiens, UniProt O95931); experiment: Electrophoretic mobility shift assay; type: biochemical; conditions: for binding to CBX7 by Coomassie stain (higher molecular weight band shifts): EMSA gel; for effect on FAM-dsDNA binding to CBX7: EMSA, 150 mM CBX7 and 100 nM FAM-dsDNA probe, 1:3 ratio of compound to CBX7
T3 sequence (O95931 1-62): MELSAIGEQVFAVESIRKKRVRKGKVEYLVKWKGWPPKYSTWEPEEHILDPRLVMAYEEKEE
Outline: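 Buffer: 25 mM Tris-HCl pH 7.4, 100 mM NaCl, 0.05% Tween-20, 2 mM DTT. Compound runs used 150 µM CBX7 with 100 nM FAM-DNA probe and 50 µM test compound (0.3% DMSO); protein-only runs used a three-fold CBX7 series. Binding 20 min on ice. Native 10% Tris-glycine gel at 100 V, 4°C, 90 min in the dark. FAM fluorescence imaged, then Coomassie-stained.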

mESCs = experiment: CellTiter-Glo viability assay in mESCs; type: cell-based, mouse; conditions: 48 hr
Outline: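 Mouse ES cells, 5,000 per well, exposed in technical triplicate for 48 hr at 37°C to a ten-point three-fold dilution series prepared from 50 mM DMSO stocks (0.2% DMSO final). Media-only wells served as negative controls. After equilibrating at room temperature, CellTiter-Glo was added, with 2 min shaking and 10 min settling, then luminescence read.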

CBX7 chromodomain [4] = target: T3, CBX7 chromodomain; experiment: Fluorescence polarization; type: biochemical; conditions: for enhancement in CBX7 affinity for FAM-dsDNA: 1:3 ratio of compound to protein titration; for allosteric modulator class of oligonucleotide binding: FP data fit to the Stockton/Ehlert allosteric binding model; for α (factor of enhancement of CBX7 affinity for the DNA probe): Stockton/Ehlert allosteric binding model, 1:3 compound to CBX7, 100 nM FAM-dsDNA
Outline: (§1)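 Buffer: 25 mM Tris-HCl pH 7.4, 100 mM NaCl, 0.05% Tween-20, 2 mM DTT; 100 nM FAM-dsDNA or FAM-ANRIL-RNA; 0.2% DMSO; 30 min at RT. Compound titration: eight-point three-fold series from 100 µM with 30 µM CBX7 chromodomain. Ratio mode: CBX7 and test compound co-diluted at fixed 3:1 from 300 µM/100 µM. Polarisation normalised to a no-protein control; α fitted by the Stockton-Ehlert allosteric model.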

CBX7 chromodomain [5] = target: T3, CBX7 chromodomain; experiment: Fluorescence polarization; type: biochemical
Outline: as §1

CBX7 chromodomain [6] = target: T4, CBX7 chromodomain (Homo sapiens, UniProt O95931); experiment: Isothermal titration calorimetry; type: binding; conditions: ITC
T4 sequence (O95931 8-62): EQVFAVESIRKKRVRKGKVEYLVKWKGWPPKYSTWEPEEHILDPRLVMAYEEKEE
Outline: (§2)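 ITC at 25 °C in 25 mM Tris-HCl pH 7.5, 150 mM NaCl, 2 mM β-mercaptoethanol. Typically 50 µM chromodomain in cell, 0.5 mM test compound in syringe (10:1 kept). Protein quantified by Edelhoch, compound by mass. One 0.2 µl injection then 26 × 1.5 µl injections at 180 s spacing; first point discarded. Kd from one-site nonlinear least-squares fit.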

CBX2 chromodomain = experiment: Isothermal titration calorimetry; type: binding; conditions: from ITC Kd values
Outline: as §2

SUZ12 and H3K27me3 = experiment: Capture ChIP-seq in mESCs, SUZ12 and H3K27me3; type: cell-based, mouse
CDYL2 chromodomain = experiment: Isothermal titration calorimetry; type: binding; conditions: from ITC Kd values
Outline: as §2

CBX7 [7] = target: T5, CBX7 (Mus musculus, UniProt Q8VDS3); type: cell-based; conditions: TetOFF reporter cell line; UNC4976 compared to UNC3866 treatment
T5 sequence (Q8VDS3 1-158): T2 sequence (Q8VDS3 1-158)

CBX6 chromodomain = experiment: Isothermal titration calorimetry; type: binding; conditions: from ITC Kd values
Outline: as §2

[8] = Stockton/Ehlert allosteric binding model, 1:3 compound to CBX7, 100 nM FAM-ANRIL-RNA

| SMILES | effect on transcription of Polycomb target genes (Polycomb target genes) | EC50 (CBX7 [2]) [µM] | CBX7 and RING1B binding at PRC1 target TSSs (CBX7 and RING1B) | binding to CBX7 by Coomassie stain (higher molecular weight band shifts) (CBX7 chromodomain [3]) | effect on FAM-dsDNA binding to CBX7 (CBX7 chromodomain [3]) | enhancement in CBX7 affinity for FAM-dsDNA (CBX7 chromodomain [4]) | allosteric modulator class of oligonucleotide binding (CBX7 chromodomain [4]) | α (factor of enhancement of CBX7 affinity for the DNA probe) (CBX7 chromodomain [4]) | also measured |
| --- | --- | --- | --- | --- | --- | --- | --- | --- | --- |
| CCN(CC)CCCC[C@H](NC(=O)[C@H](CC(C)C)NC(=O)[C@H](C)NC(=O)[C@H](Cc1ccccc1)NC(=O)c1ccc(C(C)(C)C)cc1)C(=O)N[C@@H](CO)C(=O)OC [UNC3866, methyl N^2-(4-(tert-butyl)benzoyl)-L-phenylalanyl-L-alanyl-L-leucyl-N^6,N^6-diethyl-L-lysyl-L-serinate] ({Benzoyl(4-tBu)}-FAL[Lys(Et2)]S-OMe) | either no or a mild effect | 41.7 ± 2.24 | more limited impact | showed binding to CBX7 | did not have any effect | negligible enhancement | silent allosteric modulator (SAM) | 1.5 | fold more potent than fragments of the endogenous H3K27me3 peptide (CBX7 chromodomain [1]): > 100 fold; mESC viability upon compound treatment (mESCs): non-toxic |
| COC(=O)[C@H](CO)NC(=O)[C@H](CCCCN(C)C1CC2CCC1C2)NC(=O)[C@H](CC(C)C)NC(=O)[C@H](C)NC(=O)[C@H](Cc1ccccc1)NC(=O)c1ccc(C(C)(C)C)cc1 (stereo partly drawn) [UNC4976, methyl N^6-(bicyclo[2.2.1]heptan-2-yl)-N^2-(4-(tert-butyl)benzoyl)-L-phenylalanyl-L-alanyl-L-leucyl-N^6-methyl-L-lysyl-L-serinate] ({Benzoyl(4-tBu)}-FAL[Lys(Me,2-norbornyl)]S-OMe) | pronounced increase in transcription | 3.21 ± 0.352 | substantially reduced | showed binding to CBX7 | enhanced FAM-dsDNA binding | significant enhancement | positive allosteric modulator | 4.2 | effect on CBX7 binding to FAM-ANRIL-RNA (CBX7 chromodomain [5]; 1:3 ratio of compound to protein titration): promoted enhanced CBX7 binding to RNA; α (factor of enhancement of CBX7 affinity for the RNA probe) (CBX7 chromodomain [5]; [8]): 4.0; β (ratio of FP factors between [RNA:CBX7:UNC] and [RNA:CBX7]) (CBX7 chromodomain [5]; [8]): 1.1; affinity for CBX4 and CBX7 compared (CBX7 chromodomain [6]): equipotent affinity; fold higher expression than UNC3866 treatment at the same concentration (Polycomb target genes; HEK293, in some cases): 8 fold; selectivity for CBX4/7 over CBX2 (CBX2 chromodomain): 28 fold; fold more potent than UNC3866 in the CBX7 reporter cell line (CBX7 [2]; EC50 ratio versus UNC3866): ~ 14 fold and 14 fold; reduction in SUZ12 binding and H3K27me3 (SUZ12 and H3K27me3): only a mild or insignificant reduction; selectivity for CBX4/7 over CDYL2 (CDYL2 chromodomain): 8 fold; derepression of the GFP reporter gene / maintenance of Polycomb silencing (CBX7 [7]): enhanced; mESC viability upon compound treatment (mESCs; at 100 μM): weak toxicity; change of fluorescence polarization on compound titration (CBX7 chromodomain [4]; 30 μM CBX7 chromodomain, 100 nM FAM-dsDNA): increased polarization; selectivity for CBX4/7 over CBX6 (CBX6 chromodomain): 9 fold |
